TAAR1 ag: human TAAR1 agonists, primary screen, Fluo-8 calcium fluorescence, CHO RD-HGA16 cells. vehicle wells 0%, saturating PEA agonist 100%. activation, % at 3 µM. 360,000 compounds, 0.99% hits. AID 624467, 2012;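 active = activation above the mean activation of all test compounds in the run plus 3 SD, cut at about 38% in these data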
Target sequence (Q96RJ0 whole entry, looked up): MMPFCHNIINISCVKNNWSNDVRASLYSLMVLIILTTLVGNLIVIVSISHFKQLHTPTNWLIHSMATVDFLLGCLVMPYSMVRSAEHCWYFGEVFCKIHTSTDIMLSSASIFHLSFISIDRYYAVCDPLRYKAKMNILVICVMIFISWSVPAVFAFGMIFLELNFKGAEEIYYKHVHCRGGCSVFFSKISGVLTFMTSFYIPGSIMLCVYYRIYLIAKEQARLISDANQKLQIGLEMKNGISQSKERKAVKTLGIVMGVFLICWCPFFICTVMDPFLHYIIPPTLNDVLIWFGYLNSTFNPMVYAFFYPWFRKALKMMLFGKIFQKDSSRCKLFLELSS
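System: CHO RD-HGA16 cells carrying human TAAR1 plus Gα16; Incubation: 17-24 h seeding, 75 min 37 °C dye, 30 min RT; Measured by: Fluo-8 fluorescence, 5 s baseline then 140 s kinetic read; Control set: DMSO and PEA EC100; Replication: single well for each compound.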
TAAR1 antagonist: human TAAR1 antagonists, primary screen, Fluo-8 calcium fluorescence, CHO RD-HGA16 cells | Trace amine-associated receptor 1 (Homo sapiens), Q96RJ0 | 360,000 compounds, 1.5% hits | antagonist | inhibition, % at 3 µM;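 active = inhibition above a per-plate cutoff, the mean inhibition of test compounds on that plate plus 3 SD, cut at about 49% in these data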;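 note: 0% = DMSO plus EC80 beta-PEA response and 100% = DMSO alone without agonist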
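Material: CHO RD-HGA16 cells bearing hTAAR1; compound dosing: one-point dosing, 3 µM nominal final; schedule: dye loading 75 min at 37 °C, then 30 min room temperature; measured by: calcium fluorescence with Fluo-8; control set: vehicle and agonist controls; replication: n of 1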
CHRM4 agonist: human M4 muscarinic receptor agonists, primary screen, CHO-K1 cells, Fluo-8 calcium fluorescence. Muscarinic acetylcholine receptor M4 (Homo sapiens), P08173. CHO-K1 hM4/Gqi5; vehicle 0%, full acetylcholine response 100%. activation, % at 3 µM. 360,000 compounds, 0.14% hits;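 active = activation above the run mean over all test wells plus 3 SD, cut at about 32% in these data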;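 note: peak over basal fluorescence ratio per well then scaled between controls; 0% = DMSO wells and 100% = acetylcholine at EC100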
CHRM4 PAM: human M4 muscarinic receptor positive allosteric modulators, primary screen, CHO-K1 cells, Fluo-8 calcium fluorescence. CHO-K1 hM4/Gqi5, ACh EC20; 0% = ACh EC20, 100% = maximal ACh. Muscarinic acetylcholine receptor M4 (Homo sapiens), P08173. 360,000 compounds, 0.4% hits. activation, % at 3 µM;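 active = activation above its plate's cutoff, the mean activation of sample wells plus 3 SD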
M4 antag: human M4 muscarinic receptor antagonists, primary screen, CHO cells, Fluo-8 calcium fluorescence. CHO-hM4 cells, ACh EC80. AID 624125, 2012. inhibition, % at 3 µM. Muscarinic acetylcholine receptor M4 (Homo sapiens), P08173. 360,000 compounds, 0.73% hits;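 active = inhibition above its plate's cutoff, the mean inhibition of sample wells plus 3 SD, cut at about 27% in these data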;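 note: 0% = acetylcholine EC80 with DMSO and 100% = DMSO without agonist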
Numbers without * were called inactive. Compounds with a hit are over-represented: about 3% of the library has one in this group of screens.

For COc1ccc([C@H]2CC(=O)C=C(c3ccc(F)cc3OCc3ccccc3)C2)cc1 the results were TAAR1 ag 17, TAAR1 antagonist 52*, CHRM4 agonist 0, CHRM4 PAM 5 and M4 antag 11.
Screening COc1ccc(C(=O)/C=C/C(=O)N(Cc2ccccc2)C(C(=O)NC2CCCCC2)c2ccncc2)c(O)c1 (stereo unspecified) returned TAAR1 ag -1, TAAR1 antagonist 11, CHRM4 agonist 2, CHRM4 PAM -4 and M4 antag 14.
`CCn1cc(C(=O)N[C@H](C(=O)O)C(C)C)c(=O)c2cc3c(cc21)OCO3` gave TAAR1 ag 1, TAAR1 antagonist -6, CHRM4 agonist 1, CHRM4 PAM -4 and M4 antag 7.
CCNC(=O)C1(C)CCCN(C(=O)c2ccc(F)c(C)c2)C1 (stereo unspecified) was read as TAAR1 ag 0, TAAR1 antagonist -14, CHRM4 agonist 0, CHRM4 PAM 6 and M4 antag -8.
Screening CC(Sc1nnc(C2CC2)n1-c1ccccc1)C(=O)N1CCNC1=O (stereo unspecified) returned TAAR1 ag 4, TAAR1 antagonist -7, CHRM4 agonist 0, CHRM4 PAM 23* and M4 antag -11.
`O=C(Nc1ccc(S(=O)(=O)N2CCCCC2)cc1)c1ccc(CN2CCc3ccccc3C2)cc1` gave TAAR1 ag 5, TAAR1 antagonist 4, CHRM4 agonist 8, CHRM4 PAM -16 and M4 antag 40*.
Screening O=C1/C(=C/c2cccs2)CCC/C1=C\c1cccs1 returned TAAR1 ag -2, TAAR1 antagonist -21, CHRM4 agonist 0, CHRM4 PAM 2 and M4 antag 1.
Screening COc1ccc(C(CCN2CCOCC2)c2c(OC)cc(OC)c3c(-c4ccccc4)cc(=O)oc23)cc1 (stereo unspecified) returned TAAR1 ag 40*, TAAR1 antagonist 5, CHRM4 agonist 14, CHRM4 PAM -3 and M4 antag -4.
For COc1ccc(-n2c(C)c(C(C)=O)c(C(C)=O)c2C)cc1OC the results were TAAR1 ag 2, TAAR1 antagonist -5, CHRM4 agonist 1, CHRM4 PAM 17* and M4 antag -20.
`CCCCc1nc2cc(C(=O)NCc3nccn3CC)ccc2o1` gave TAAR1 ag 0, TAAR1 antagonist -4, CHRM4 agonist 1, CHRM4 PAM -12 and M4 antag 32*.
Screening COCc1cc(N2CCN(C(=O)OC(C)(C)C)C[C@H]2C)ccc1N1C[C@@H](C)O[C@@H](C)C1 returned TAAR1 ag 0 and TAAR1 antagonist -29.
Screening CCN(CC)CC#CCOC(c1ccccc1)c1ccccc1 returned TAAR1 ag 3, TAAR1 antagonist -19, CHRM4 agonist -1, CHRM4 PAM -24 and M4 antag 30*.
Oc1ccc(C[C@@H]2CNCCN2CCCCC2CCCCC2)cc1 was read as TAAR1 ag 43*, TAAR1 antagonist 3, CHRM4 agonist 5, CHRM4 PAM 11 and M4 antag 15.
`O=C(/C=C/c1cccc(Cl)c1)NCCc1ccccc1` gave TAAR1 ag 0, TAAR1 antagonist -27, CHRM4 agonist 0, CHRM4 PAM -7 and M4 antag 7.
`CS(=O)(=O)c1ccc(C(=O)OCC(=O)N2CCN(CCC3CCCCC3)CC2)cc1[N+](=O)[O-]` gave TAAR1 ag 2, TAAR1 antagonist -4, CHRM4 agonist 6, CHRM4 PAM -14 and M4 antag 29*.
`CCOC(=O)C1CCN(C(=O)CCCN2C(=O)c3ccccc3C2=O)CC1` gave TAAR1 ag 16, TAAR1 antagonist -4, CHRM4 agonist 1, CHRM4 PAM 6 and M4 antag -5.
For COC(=O)CCCn1c(C)cc(C(=O)CCl)c1C the results were TAAR1 ag 0, TAAR1 antagonist 12, CHRM4 agonist 2, CHRM4 PAM 4 and M4 antag -8.
`O[C@@H]1C[C@H](c2ccc(Cl)cc2)N(Cc2cccs2)C[C@H]1n1cc(C2CC2)nn1` gave TAAR1 ag 0, TAAR1 antagonist -31, CHRM4 agonist 0, CHRM4 PAM -2 and M4 antag 5.
`CNC(=O)C[C@@H]1C(=O)N(CCc2ccccc2)CC1(C)C` gave TAAR1 ag 9, TAAR1 antagonist -12, CHRM4 agonist 0, CHRM4 PAM -1 and M4 antag -5.
Screening CCCCCCCCN1C(=O)[C@@H](CC(=O)N2CCN(C(=O)OCC)CC2)C[C@@]2(C(=O)OC)C1=C[C@H](C(C)(C)C)O[C@@H]2C returned TAAR1 ag -2 and TAAR1 antagonist -22.
Cc1ccc(C)c2nc3sc(C(=O)N4CCOCC4)c(N)c3cc12 was read as TAAR1 ag 17, TAAR1 antagonist 22, CHRM4 agonist 4, CHRM4 PAM 3 and M4 antag 0.
Screening C[C@@H]1CCCCO[C@@H](CN(C)C(=O)NC2CCCCC2)[C@@H](C)CN([C@H](C)CO)C(=O)c2cc(N(C)C)ccc2O1 returned TAAR1 ag -1 and TAAR1 antagonist -3.
Screening O=c1[nH]cnc2scc(-c3ccc(-c4ccccc4)cc3)c12 returned TAAR1 ag 10, TAAR1 antagonist 50*, CHRM4 agonist 6, CHRM4 PAM -5 and M4 antag 10.
Screening CC1=NOC(=O)/C1=C/c1ccc(-c2ccc(Cl)cc2)o1 returned CHRM4 agonist 9, CHRM4 PAM -2 and M4 antag 34*.
COc1cccc(NC(=O)C2C3C=CC(O3)C2C(=O)NCc2cccnc2)c1 (stereo unspecified) was read as TAAR1 ag 7, TAAR1 antagonist -8, CHRM4 agonist 0, CHRM4 PAM 37* and M4 antag 2.
Screening CN1CCN(c2ncccc2S(=O)(=O)N2CCCCC2)CC1 returned TAAR1 ag 14, TAAR1 antagonist 12, CHRM4 agonist 0, CHRM4 PAM -14 and M4 antag 69*.
Nc1nc2ccccc2n1S(=O)(=O)c1ccc([N+](=O)[O-])cc1 was read as TAAR1 ag 7, TAAR1 antagonist 0, CHRM4 agonist 2, CHRM4 PAM -13 and M4 antag 16.
COc1cc(-c2nc3ccccc3nc2-c2ccc(O)c(OC)c2)ccc1O was read as TAAR1 ag 21, TAAR1 antagonist 53*, CHRM4 agonist 14, CHRM4 PAM -9 and M4 antag -4.

Compound activity (PubChem BioAssay)
